Source: ChEMBL document CHEMBL3046615, “Isolation of nematicidal compounds from Tagetes patula L. yellow flowers: structure-activity relationship studies against cyst nematode Heterodera zeae infective stage larvae” (2011)
Active and inactive are the calls of the source. No cut-off for these calls is given here.

How the values were obtained:
Heterodera zeae [1] = test: Nematicidal activity against Heterodera zeae infective stage larvae assessed as nematode mortality at 0.5% under light conditions measured 72 hr post dose by stereoscopic microscopy; format: functional
Outline: (§1)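 Freshly hatched H. zeae second-stage juveniles, 100 per Petri plate, three replicates. Samples in MeOH, DMSO or water were tested in glass cavity blocks; petroleum ether samples were dried onto the block and larvae transferred on agar pieces. Percentages are dilutions of 30 mg/mL stocks (extracts/fractions) or 1 mg/mL stocks (pure compounds). Incubated at 28 ± 2 °C in light or dark box; mortality averaged over three replicates.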

Heterodera zeae [2] = test: Nematicidal activity against Heterodera zeae infective stage larvae assessed as nematode mortality at 0.5% under light conditions measured 48 hr post dose by stereoscopic microscopy; format: functional; outline: as §1
Heterodera zeae [3] = test: Nematicidal activity against Heterodera zeae infective stage larvae assessed as nematode mortality at 1% under dark conditions measured 24 hr post dose by stereoscopic microscopy; format: functional; outline: as §1
Heterodera zeae [4] = test: Nematicidal activity against Heterodera zeae infective stage larvae assessed as nematode mortality at 0.125% under light conditions measured 48 hr post dose by stereoscopic microscopy; format: functional; outline: as §1
Heterodera zeae [5] = test: Nematicidal activity against Heterodera zeae infective stage larvae assessed as nematode mortality at 0.25% under light conditions measured 48 hr post dose by stereoscopic microscopy; format: functional; outline: as §1
Heterodera zeae [6] = test: Nematicidal activity against Heterodera zeae infective stage larvae assessed as nematode mortality at 0.125% under light conditions measured 24 hr post dose by stereoscopic microscopy; format: functional; outline: as §1
Heterodera zeae [7] = test: Nematicidal activity against Heterodera zeae infective stage larvae assessed as nematode mortality at 0.25% under light conditions measured 24 hr post dose by stereoscopic microscopy; format: functional; outline: as §1
Heterodera zeae [8] = test: Nematicidal activity against Heterodera zeae infective stage larvae assessed as nematode mortality at 0.5% under light conditions measured 24 hr post dose by stereoscopic microscopy; format: functional; outline: as §1
Heterodera zeae [9] = test: Nematicidal activity against Heterodera zeae infective stage larvae assessed as nematode mortality at 1% under light conditions measured 24 hr post dose by stereoscopic microscopy; format: functional; outline: as §1
Heterodera zeae [10] = test: Nematicidal activity against Heterodera zeae infective stage larvae assessed as nematode mortality at 0.125% under dark conditions measured 5 to 60 min post dose by stereoscopic microscopy; format: functional, organism-based
Outline: (§2)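 H. zeae freshly hatched second-stage juveniles, 100 per plate, three replicates, at 28 ± 2 °C under light or in a dark box. Dilutions are % of a stock: 30 mg/mL for extracts/fractions, 1 mg/mL for pure compounds. Methanol-, DMSO- or water-soluble samples were tested in glass cavity blocks. Petroleum ether-soluble samples were air-dried in the block and covered with agar pieces bearing cultured larvae. Mortality was followed over 5–60 min; each value is the mean of three experiments.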

Heterodera zeae [11] = test: Nematicidal activity against Heterodera zeae infective stage larvae assessed as nematode mortality at 0.25% under dark conditions measured 5 to 60 min post dose by stereoscopic microscopy; format: functional, organism-based; outline: as §2
Heterodera zeae [12] = test: Nematicidal activity against Heterodera zeae infective stage larvae assessed as nematode mortality at 0.5% under dark conditions measured 5 to 60 min post dose by stereoscopic microscopy; format: functional, organism-based; outline: as §2
Heterodera zeae [13] = test: Nematicidal activity against Heterodera zeae infective stage larvae assessed as nematode mortality at 1% under dark conditions measured 5 to 60 min post dose by stereoscopic microscopy; format: functional, organism-based; outline: as §2
Heterodera zeae [14] = test: Nematicidal activity against Heterodera zeae infective stage larvae assessed as nematode mortality at 2% under dark conditions measured 5 to 60 min post dose by stereoscopic microscopy; format: functional, organism-based; outline: as §2
Heterodera zeae [15] = test: Nematicidal activity against Heterodera zeae infective stage larvae assessed as nematode mortality at 5% under dark conditions measured 5 to 60 min post dose by stereoscopic microscopy; format: functional, organism-based; outline: as §2
Heterodera zeae [16] = test: Nematicidal activity against Heterodera zeae infective stage larvae assessed as nematode mortality at 0.125% under light conditions measured 5 to 60 min post dose by stereoscopic microscopy; format: functional, organism-based; outline: as §2
Heterodera zeae [17] = test: Nematicidal activity against Heterodera zeae infective stage larvae assessed as nematode mortality at 0.25% under light conditions measured 5 to 60 min post dose by stereoscopic microscopy; format: functional, organism-based; outline: as §2
Heterodera zeae [18] = test: Nematicidal activity against Heterodera zeae infective stage larvae assessed as nematode mortality at 0.5% under light conditions measured 5 to 60 min post dose by stereoscopic microscopy; format: functional, organism-based; outline: as §2
Heterodera zeae [19] = test: Nematicidal activity against Heterodera zeae infective stage larvae assessed as nematode mortality at 1% under light conditions measured 5 to 60 min post dose by stereoscopic microscopy; format: functional, organism-based; outline: as §2
Heterodera zeae [20] = test: Nematicidal activity against Heterodera zeae infective stage larvae assessed as nematode mortality at 2% under light conditions measured 5 to 60 min post dose by stereoscopic microscopy; format: functional, organism-based; outline: as §2
Heterodera zeae [21] = test: Nematicidal activity against Heterodera zeae infective stage larvae assessed as nematode mortality at 5% under light conditions measured 5 to 60 min post dose by stereoscopic microscopy; format: functional, organism-based; outline: as §2
Heterodera zeae [22] = test: Nematicidal activity against Heterodera zeae infective stage larvae assessed as nematode mortality at 0.125% under dark conditions measured 48 hr post dose by stereoscopic microscopy; format: functional; outline: as §1
Heterodera zeae [23] = test: Nematicidal activity against Heterodera zeae infective stage larvae assessed as nematode mortality at 0.25% under dark conditions measured 48 hr post dose by stereoscopic microscopy; format: functional; outline: as §1
Heterodera zeae [24] = test: Nematicidal activity against Heterodera zeae infective stage larvae assessed as nematode mortality at 0.125% under dark conditions measured 24 hr post dose by stereoscopic microscopy; format: functional; outline: as §1
Heterodera zeae [25] = test: Nematicidal activity against Heterodera zeae infective stage larvae assessed as nematode mortality at 0.25% under dark conditions measured 24 hr post dose by stereoscopic microscopy; format: functional; outline: as §1
Heterodera zeae [26] = test: Nematicidal activity against Heterodera zeae infective stage larvae assessed as nematode mortality at 0.5% under dark conditions measured 24 hr post dose by stereoscopic microscopy; format: functional; outline: as §1
Heterodera zeae [27] = test: Nematicidal activity against Heterodera zeae infective stage larvae assessed as nematode mortality at 1% under dark conditions measured 48 hr post dose by stereoscopic microscopy; format: functional; outline: as §1
Heterodera zeae [28] = test: Nematicidal activity against Heterodera zeae infective stage larvae assessed as nematode mortality at 0.125% under dark conditions measured 72 hr post dose by stereoscopic microscopy; format: functional; outline: as §1
Heterodera zeae [29] = test: Nematicidal activity against Heterodera zeae infective stage larvae assessed as nematode mortality at 0.25% under dark conditions measured 72 hr post dose by stereoscopic microscopy; format: functional; outline: as §1
Heterodera zeae [30] = test: Nematicidal activity against Heterodera zeae infective stage larvae assessed as nematode mortality at 0.5% under dark conditions measured 72 hr post dose by stereoscopic microscopy; format: functional; outline: as §1
Heterodera zeae [31] = test: Nematicidal activity against Heterodera zeae infective stage larvae assessed as nematode mortality at 0.5% under dark conditions measured 48 hr post dose by stereoscopic microscopy; format: functional; outline: as §1
Heterodera zeae [32] = test: Nematicidal activity against Heterodera zeae infective stage larvae assessed as nematode mortality at 0.125% under light conditions measured 72 hr post dose by stereoscopic microscopy; format: functional; outline: as §1
Heterodera zeae [33] = test: Nematicidal activity against Heterodera zeae infective stage larvae assessed as nematode mortality at 0.25% under light conditions measured 72 hr post dose by stereoscopic microscopy; format: functional; outline: as §1
Heterodera zeae [34] = test: Nematicidal activity against Heterodera zeae infective stage larvae assessed as nematode mortality at 1% under light conditions measured 48 hr post dose by stereoscopic microscopy; format: functional; outline: as §1

Row | SMILES | mortality (Heterodera zeae [2]) | mortality (Heterodera zeae [3]) | mortality (Heterodera zeae [4]) | mortality (Heterodera zeae [5]) | mortality (Heterodera zeae [6]) | mortality (Heterodera zeae [7]) | mortality (Heterodera zeae [8]) | mortality (Heterodera zeae [9]) | Activity (Heterodera zeae [10]) | Activity (Heterodera zeae [11]) | Activity (Heterodera zeae [12]) | Activity (Heterodera zeae [13]) | Activity (Heterodera zeae [14]) | Activity (Heterodera zeae [15]) | Activity (Heterodera zeae [16]) | Activity (Heterodera zeae [17]) | Activity (Heterodera zeae [18]) | Activity (Heterodera zeae [19]) | Activity (Heterodera zeae [20]) | Activity (Heterodera zeae [21]) | other results
1 | CCCCCCCCCCCCCCCCCC(=O)O [STEARIC ACID] | 70% | 100% | 50% | 70% | 50% | 40% | 50% | 100% | inactive | inactive | inactive | inactive | inactive | inactive | inactive | inactive | inactive | inactive | inactive | inactive | mortality (Heterodera zeae [1]): 100%; mortality (Heterodera zeae [22]): 50%; mortality (Heterodera zeae [23]): 70%; mortality (Heterodera zeae [24]): 40%; mortality (Heterodera zeae [25]): 40%; mortality (Heterodera zeae [26]): 50%; mortality (Heterodera zeae [27]): 100%; mortality (Heterodera zeae [28]): 70%; mortality (Heterodera zeae [29]): 100%; mortality (Heterodera zeae [30]): 100%; mortality (Heterodera zeae [31]): 70%; mortality (Heterodera zeae [32]): 70%; mortality (Heterodera zeae [33]): 100%
2 | CCCCCCCC/C=C\CCCCCCCC(=O)O [OLEIC ACID] | 100% | 50% | 50% | 50% | 10% | 10% | 50% | 50% | inactive | inactive | inactive | inactive | inactive | inactive | inactive | inactive | inactive | inactive | inactive | inactive | mortality (Heterodera zeae [22]): 10%; mortality (Heterodera zeae [23]): 10%; mortality (Heterodera zeae [24]): 10%; mortality (Heterodera zeae [25]): 10%; mortality (Heterodera zeae [26]): 40%; mortality (Heterodera zeae [27]): 100%; mortality (Heterodera zeae [34]): 100%; mortality (Heterodera zeae [28]): 10%; mortality (Heterodera zeae [29]): 10%; mortality (Heterodera zeae [31]): 100%; mortality (Heterodera zeae [32]): 100%; mortality (Heterodera zeae [33]): 100%
